From ChEMBL document CHEMBL1129435, “Acyclic nucleotide analogs derived from 8-azapurines: synthesis and antiviral activity” (J Med Chem, 1996)
Converted amounts (≈) assume the structure as drawn.

How the values were obtained:
Human alphaherpesvirus 3 [1] = assay: Antiviral activity in TK+ varicella zoster virus (VZV) 07/1 strain in HEL cell culture; format: functional, organism-based; settings: Human alphaherpesvirus 3, HEL
[2] = system: Moloney murine sarcoma virus; assay: Compound was tested for anti-retroviral activity against moloney murine sarcoma virus (MSV) in murine C3H/3T3 embryo fibroblast cell culture; format: functional, organism-based
How it was run: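 C3H/3T3 fibroblasts were seeded at 5 × 10⁵ cells/mL. After 24 h they were infected with 80 focus-forming units of MSV for 90-120 min at 37 °C; the virus came from tumours induced by intramuscular inoculation of 3-day-old NMRI mice. The medium was then replaced with fresh medium containing various compound concentrations. Transformation was scored microscopically after 6 days.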

[3] = system: Human immunodeficiency virus 2; assay: Inhibition of human immunodeficiency virus-2 (HIV-2) induced cytopathicity in CEM cells; format: functional, organism-based; settings: Human immunodeficiency virus 2, CCRF-CEM
[4] = Antiviral activity against thymidine kinase deficient herpes simplex virus-1 HSV-1 TK- VMW-1837 strain in E6SM cell culture; format: functional, cell-based; settings: Human alphaherpesvirus 1, E6SM
How it was run: (§1)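 Confluent cell monolayers in microtiter trays were inoculated with 100 CCID50 of virus. After 1 h adsorption the residual virus was removed. Cells were then incubated with serial compound concentrations (400, 200, 100, ... µg/mL). Cytopathicity was scored once it was complete in untreated infected controls. The value is the 50% inhibitory concentration, or the concentration reducing plaque formation by 50%, in µg/mL.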

Human alphaherpesvirus 3 [5] = assay: Antiviral activity in TK+ varicella zoster virus (VZV) YS strain in HEL cell culture; format: functional, organism-based; settings: Human alphaherpesvirus 3, HEL
Cytomegalovirus = assay: Antiviral activity against cytomegalovirus (CMV) Davis strain in HEL cell culture; format: functional, organism-based; settings: Human betaherpesvirus 5, HEL; how it was run: as §1
[6] = Antiviral activity against herpes simplex virus-1 KOS in E6SM cell culture; format: functional, cell-based; settings: Human alphaherpesvirus 1, E6SM; how it was run: as §1
[7] = system: Human immunodeficiency virus 1; assay: Inhibition of human immunodeficiency virus-1 (HIV-1) induced cytopathicity in human MT-4 cells; format: functional, organism-based; settings: Human immunodeficiency virus 1, MT4
How it was run: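 MT-4 cells (~4 × 10⁵ cells/mL) were infected with HIV-1(IIIB) at 100 CCID50 per µL. Infected cells were seeded into wells containing compound dilutions and incubated 5 days at 37 °C. Viable cells were then counted by trypan blue exclusion in a blood cell counting chamber.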

Human betaherpesvirus 5 = assay: Antiviral activity against cytomegalovirus (CMV) AD169 strain in HEL cell culture; format: functional, organism-based; settings: Human betaherpesvirus 5, HEL; how it was run: as §1
[8] = system: Human immunodeficiency virus 1; assay: Inhibition of human immunodeficiency virus-1 (HIV-1) induced cytopathicity in CEM cells; format: functional, organism-based; settings: Human immunodeficiency virus 1, CCRF-CEM
How it was run: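 CEM cells (~3 × 10⁵ cells/mL) were infected with HIV-1(IIIB) at 100 CCID50 per µL. Infected cells were plated with compound dilutions and incubated 4 days at 37 °C. Giant cell formation was then examined microscopically.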

Human alphaherpesvirus 2 = assay: Antiviral activity in herpes simple virus-2 (HSV-2) Lyons strain in E6SM cell culture; format: functional, organism-based; settings: Human alphaherpesvirus 2, E6SM; how it was run: as §1
Human alphaherpesvirus 3 [9] = assay: Antiviral activity in TK+ varicella zoster virus (VZV) OKA strain in HEL cell culture; format: functional, organism-based; settings: Human alphaherpesvirus 3, HEL
Vaccinia virus = assay: Antiviral activity against vaccinia virus (VV) in E6SM cell culture; format: functional, organism-based; settings: Orthopoxvirus vaccinia
Human alphaherpesvirus 1 = assay: Antiviral activity against thymidine kinase deficient herpes simplex virus-1 HSV-1 TK- B2006 strain in E6SM cell culture; format: functional, organism-based; settings: Human alphaherpesvirus 1, E6SM; how it was run: as §1

C[C@H](Cn1nnc2c(N)nc(N)nc21)OCP(=O)(O)O
IC50 (Human alphaherpesvirus 3 [1]): > 50 µg/mL
IC50 [2]: 1.58 µg/mL (≈ 5.21 µM)
IC50 [3]: 40 µg/mL (≈ 132 µM)
IC50 [4]: 300 µg/mL (≈ 989 µM)
IC50 (Human alphaherpesvirus 3 [5]): > 50 µg/mL
IC50 (Cytomegalovirus): > 50 µg/mL
IC50 [6]: 300 µg/mL (≈ 989 µM)
IC50 [7]: 44.4 µg/mL (≈ 146 µM)
IC50 (Human betaherpesvirus 5): > 50 µg/mL
IC50 [8]: 30 µg/mL (≈ 98.9 µM)
IC50 (Human alphaherpesvirus 2): 300 µg/mL (≈ 989 µM)
IC50 (Human alphaherpesvirus 3 [9]): > 50 µg/mL
IC50 (Vaccinia virus): > 400 µg/mL
IC50 (Human alphaherpesvirus 1): 300 µg/mL (≈ 989 µM)

Nc1ncnc2c1nnn2CCOCP(=O)(O)O
IC50 (Human alphaherpesvirus 3 [1]): > 100 µg/mL
IC50 [2]: 12.1 µg/mL (≈ 44.1 µM)
IC50 [4]: > 200 µg/mL
IC50 (Human alphaherpesvirus 3 [5]): > 100 µg/mL
IC50 (Cytomegalovirus): > 100 µg/mL
IC50 [6]: > 200 µg/mL
IC50 [7]: > 100 µg/mL
IC50 (Human betaherpesvirus 5): > 100 µg/mL
IC50 (Human alphaherpesvirus 2): > 200 µg/mL
IC50 (Human alphaherpesvirus 3 [9]): > 100 µg/mL
IC50 (Vaccinia virus): > 400 µg/mL
IC50 (Human alphaherpesvirus 1): > 200 µg/mL

Nc1ncnc2c1nnn2C[C@@H](CF)OCP(=O)(O)O
IC50 (Human alphaherpesvirus 3 [1]): > 40 µg/mL
IC50 [2]: > 200 µg/mL
IC50 [3]: > 100 µg/mL
IC50 [4]: > 400 µg/mL
IC50 (Human alphaherpesvirus 3 [5]): > 40 µg/mL
IC50 (Cytomegalovirus): > 40 µg/mL
IC50 [6]: > 400 µg/mL
IC50 (Human betaherpesvirus 5): > 40 µg/mL
IC50 [8]: > 100 µg/mL
IC50 (Human alphaherpesvirus 2): > 400 µg/mL
IC50 (Human alphaherpesvirus 3 [9]): > 40 µg/mL
IC50 (Vaccinia virus): > 400 µg/mL
IC50 (Human alphaherpesvirus 1): > 400 µg/mL

Nc1nc(O)c2nnn(CCOCP(=O)(O)O)c2n1
IC50 (Human alphaherpesvirus 3 [1]): 0.1 µg/mL (≈ 0.345 µM)
IC50 [2]: 0.32 µg/mL (≈ 1.1 µM)
IC50 [3]: 2 µg/mL (≈ 6.89 µM)
IC50 [4]: 2 µg/mL (≈ 6.89 µM)
IC50 (Human alphaherpesvirus 3 [5]): 0.04 µg/mL (≈ 0.138 µM)
IC50 (Cytomegalovirus): 2.3 µg/mL (≈ 7.93 µM)
IC50 [6]: 2 µg/mL (≈ 6.89 µM)
IC50 [7]: 2 µg/mL (≈ 6.89 µM)
IC50 (Human betaherpesvirus 5): 2.3 µg/mL (≈ 7.93 µM)
IC50 [8]: 2 µg/mL (≈ 6.89 µM)
IC50 (Human alphaherpesvirus 2): 2 µg/mL (≈ 6.89 µM)
IC50 (Human alphaherpesvirus 3 [9]): 0.4 µg/mL (≈ 1.38 µM)
IC50 (Vaccinia virus): 0.7 µg/mL (≈ 2.41 µM)
IC50 (Human alphaherpesvirus 1): 7 µg/mL (≈ 24.1 µM)

Nc1ncnc2nn(C[C@@H](CF)OCP(=O)(O)O)nc12
IC50 (Human alphaherpesvirus 3 [1]): > 10 µg/mL
IC50 [2]: 13.1 µg/mL (≈ 42.8 µM)
IC50 (Human alphaherpesvirus 3 [5]): > 10 µg/mL
IC50 (Cytomegalovirus): > 400 µg/mL
IC50 [6]: > 40 µg/mL
IC50 [7]: 15 µg/mL (≈ 49 µM)
IC50 (Human betaherpesvirus 5): > 400 µg/mL
IC50 (Human alphaherpesvirus 3 [9]): > 10 µg/mL
IC50 (Vaccinia virus): > 40 µg/mL
IC50 (Human alphaherpesvirus 1): > 40 µg/mL

Nc1nc(N)c2nnn(C[C@H](O)CO)c2n1
IC50 (Human alphaherpesvirus 3 [1]): > 50 µg/mL
IC50 [2]: > 40 µg/mL
IC50 [3]: > 100 µg/mL
IC50 (Human alphaherpesvirus 3 [5]): > 50 µg/mL
IC50 [6]: > 100 µg/mL
IC50 (Human betaherpesvirus 5): > 50 µg/mL
IC50 [8]: > 100 µg/mL
IC50 (Human alphaherpesvirus 3 [9]): > 50 µg/mL

C[C@H](Cn1nnc2c(N)ncnc21)OCP(=O)(O)O
IC50 (Human alphaherpesvirus 3 [1]): 5 µg/mL (≈ 17.3 µM)
IC50 [2]: 0.85 µg/mL (≈ 2.95 µM)
IC50 [3]: 10 µg/mL (≈ 34.7 µM)
IC50 [4]: 100 µg/mL (≈ 347 µM)
IC50 (Human alphaherpesvirus 3 [5]): 8 µg/mL (≈ 27.8 µM)
IC50 (Cytomegalovirus): > 40 µg/mL
IC50 [6]: 70 µg/mL (≈ 243 µM)
IC50 [7]: 5.2 µg/mL (≈ 18 µM)
IC50 (Human betaherpesvirus 5): > 40 µg/mL
IC50 [8]: 7 µg/mL (≈ 24.3 µM)
IC50 (Human alphaherpesvirus 2): 100 µg/mL (≈ 347 µM)
IC50 (Human alphaherpesvirus 3 [9]): 8 µg/mL (≈ 27.8 µM)
IC50 (Vaccinia virus): > 400 µg/mL
IC50 (Human alphaherpesvirus 1): 70 µg/mL (≈ 243 µM)

C[C@@H](Cn1nnc2c(O)nc(N)nc21)OCP(=O)(O)O
IC50 (Human alphaherpesvirus 3 [1]): > 40 µg/mL
IC50 [2]: 27 µg/mL (≈ 88.8 µM)
IC50 [3]: 85 µg/mL (≈ 279 µM)
IC50 [4]: 300 µg/mL (≈ 986 µM)
IC50 (Human alphaherpesvirus 3 [5]): 4 µg/mL (≈ 13.1 µM)
IC50 (Cytomegalovirus): > 40 µg/mL
IC50 [6]: 300 µg/mL (≈ 986 µM)
IC50 [7]: 52.7 µg/mL (≈ 173 µM)
IC50 (Human betaherpesvirus 5): > 40 µg/mL
IC50 [8]: 40 µg/mL (≈ 131 µM)
IC50 (Human alphaherpesvirus 2): 300 µg/mL (≈ 986 µM)
IC50 (Human alphaherpesvirus 3 [9]): 10 µg/mL (≈ 32.9 µM)
IC50 (Vaccinia virus): 300 µg/mL (≈ 986 µM)
IC50 (Human alphaherpesvirus 1): > 400 µg/mL

CC(C)OP(=O)(CO[C@H](CO)Cn1nc2ncnc(N)c2n1)OC(C)C
IC50 [4]: > 400 µg/mL
IC50 (Human alphaherpesvirus 3 [5]): > 50 µg/mL
IC50 (Cytomegalovirus): > 50 µg/mL
IC50 [6]: > 400 µg/mL
IC50 (Human betaherpesvirus 5): > 50 µg/mL
IC50 (Human alphaherpesvirus 2): > 400 µg/mL
IC50 (Human alphaherpesvirus 3 [9]): > 50 µg/mL
IC50 (Vaccinia virus): > 400 µg/mL
IC50 (Human alphaherpesvirus 1): > 400 µg/mL

Nc1ncnc2nn(C[C@@H](CO)OCP(=O)(O)O)nc12
IC50 (Human alphaherpesvirus 3 [1]): > 100 µg/mL
IC50 [2]: > 100 µg/mL
IC50 [4]: > 400 µg/mL
IC50 (Human alphaherpesvirus 3 [5]): > 100 µg/mL
IC50 (Cytomegalovirus): > 200 µg/mL
IC50 [6]: > 400 µg/mL
IC50 [7]: > 100 µg/mL
IC50 (Human betaherpesvirus 5): > 200 µg/mL
IC50 (Human alphaherpesvirus 2): > 400 µg/mL
IC50 (Human alphaherpesvirus 3 [9]): > 100 µg/mL
IC50 (Vaccinia virus): > 400 µg/mL
IC50 (Human alphaherpesvirus 1): 150 µg/mL (≈ 493 µM)

Nc1nc2c(ncn2COCCO)c(=O)[nH]1 [ACYCLOVIR]
IC50 [6]: 0.015 µg/mL (≈ 0.0666 µM)
IC50 (Human betaherpesvirus 5): 13 µg/mL (≈ 57.7 µM)

Cc1cn([C@H]2C[C@H](N=[N+]=[N-])[C@@H](CO)O2)c(=O)[nH]c1=O [ZIDOVUDINE]
IC50 [2]: 0.02 µg/mL (≈ 0.0748 µM)
IC50 [3]: 0.008 µg/mL (≈ 0.0299 µM)
IC50 [8]: 0.005 µg/mL (≈ 0.0187 µM)
